Results taken from ChEMBL document CHEMBL4354806, “Discovery of an Orally Bioavailable Pan αv Integrin Inhibitor for Idiopathic Pulmonary Fibrosis” (J Med Chem, 2019).

What was measured:
[1] = Inhibition of recombinant human integrin alphaV (31 to 992 residues) beta5 (24 to 719 residues) expressed in CHO cells preincubated for 15 mins followed by Cy3B-RGD probe addition and measured after 2 hrs by fluorescence polarization assay
In short: (§1)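 Soluble purified human integrins from CHO cells, with 1 nM Cy3B-RGD probe, in 25 mM HEPES, 150 mM NaCl, 1 mM CHAPS, pH 7.4, at 20-22 °C. Final protein and cation: αvβ3 1 nM with 0.4 mM MgCl₂; αvβ5 4 nM with 0.1 mM MnCl₂; αvβ6 8 nM with MgCl₂; αvβ8 8 nM with MnCl₂. Read-out was polarization. pIC50 is mean ± SEM over test occasions.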

[2] = target: Integrin alpha-V/beta-3 (Homo sapiens, UniProt P05106+P06756); experiment: Inhibition of recombinant human integrin alphaV (31 to 992 residues) beta3 (27 to 718 residues) expressed in CHO cells preincubated for 15 mins followed by Cy3B-RGD probe addition and measured after 2 hrs by fluorescence polarization assay; in short: as §1
[3] = target: Integrin alpha-V/beta-6 (Homo sapiens, UniProt P06756+P18564); experiment: Inhibition of recombinant human integrin alphaV (31 to 992 residues) beta6 (22 to 707 residues) expressed in CHO cells preincubated for 15 mins followed by Cy3B-RGD probe addition and measured after 2 hrs by fluorescence polarization assay; in short: as §1
[4] = Inhibition of recombinant human integrin alphaV (31 to 992 residues) beta8 (43 to 684 residues) expressed in CHO cells preincubated for 15 mins followed by Cy3B-RGD probe addition and measured after 2 hrs by fluorescence polarization assay; in short: as §1
[5] = Clearance in CD rat at 1 mg/kg, iv and 1 mg/kg, po measured up to 24 hrs by LC-MS/MS analysis; assay type: ADME, organism-based; details: in vivo
In short: (§2)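 Two male CD rats per arm. IV: 1 mg/kg bolus via femoral vein in DMSO:PEG200:water (5:45:50). PO: 1 mg/kg by gavage in 0.5% methyl cellulose/0.2% Tween 80. Blood was taken by tail-vein cannula to 7 h and by venipuncture to 24 h. Plasma was extracted with acetonitrile plus internal standard, and drug measured by LC-MS/MS.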

[6] = Oral bioavailability in CD rat at 1 mg/kg administered via gavage up to 24 hrs by LC-MS/MS analysis; assay type: ADME, organism-based; details: in vivo; in short: as §2
[7] = Volume of distribution at steady state in CD rat at 1 mg/kg, iv and 1 mg/kg, po measured up to 24 hrs by LC-MS/MS analysis; assay type: ADME, organism-based; details: in vivo, read-out: Vdss; in short: as §2
[8] = Permeability of the compound in pH 7.4 phosphate buffer measured after 3 hrs by artificial membrane permeability assay based LC-MS analysis; assay type: ADME; details: PAMPA, read-out: permeability
In short: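 Bilayer of 1.8% egg phosphatidylcholine and 1% cholesterol in n-decane on filter inserts. Phosphate buffer was 50 mM Na₂HPO₄ with 0.5% hydroxypropyl-β-cyclodextrin, pH 7.4. Compound was added to the donor (bottom) well and incubated 3 h at room temperature. Donor and acceptor concentrations were measured by liquid chromatography.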

[9] = Half life in CD rat at 1 mg/kg, iv and 1 mg/kg, po measured up to 24 hrs by LC-MS/MS analysis; assay type: ADME, organism-based; details: in vivo; in short: as §2

SMILES	pIC50 [1]	IC50 [2]	IC50 [3]	pIC50 [4]	clearance [5]	bioavailability [6]	Vd [7]	Papp at 3 h [8]	half-life [9]
O=C(O)C[C@@H](Nc1ccc(OCCc2ccc3c(n2)NCCC3)nn1)c1cccc(Cl)c1	7.9	0.158 µM	0.794 µM	5.7					
O=C(O)CC(Nc1cnc(OCCc2ccc3c(n2)NCCC3)nc1)c1cccc(Cl)c1 (racemic)	7.3	0.0501 µM	0.631 µM	5.6					
O=C(O)CC(Nc1cnc(OCCc2ccc3c(n2)NCCC3)nc1)c1ccc(Cl)cc1 (racemic)	8.2	0.00794 µM	0.251 µM	6.1					
O=C(O)CC(Nc1ccc(OCCc2ccc3c(n2)NCCC3)cn1)c1cccc(CN2CCOCC2)c1 (racemic)	8.5	0.00398 µM	0.0631 µM	7.2					
O=C(O)CC(Nc1ccc(OCCc2ccc3c(n2)NCCC3)cn1)c1cc(C2CC2)cc(C2CC2)c1 (racemic)	7	0.126 µM	0.316 µM	6.9					
O=C(O)CC(Nc1ccc(OCCc2ccc3c(n2)NCCC3)nc1)c1ccc(Cl)cc1 (racemic)	7.3	0.0398 µM	1 µM	5.6					
O=C(O)CC(Nc1ccc(OCCc2ccc3c(n2)NCCC3)cn1)c1cccc(Br)c1 (racemic)	8.4	0.00501 µM	0.0316 µM	7.2					
O=C(O)CC(Nc1ccc(OCCc2ccc3c(n2)NCCC3)nn1)c1cccc(Cl)c1 (racemic)	8.5	0.00316 µM	0.02 µM	7.6					
O=C(O)CC(Nc1ccc(OCCc2ccc3c(n2)NCCC3)nn1)c1ccc(Cl)cc1 (racemic)	8.5	0.002 µM	0.0251 µM	7.5					
O=C(O)CC(Nc1ncc(OCCc2ccc3c(n2)NCCC3)cn1)c1cccc(Cl)c1 (racemic)	8.3	0.00501 µM	0.158 µM	6.6					
O=C(O)CC(Cc1ccc(OCCc2ccc3c(n2)NCCC3)cc1)c1ccccc1 (racemic)	8.7	0.002 µM	1.26 µM	5.8					

Continued by falling IC50 [2], values first:

pIC50 [1]	IC50 [2]	IC50 [3]	pIC50 [4]	clearance [5]	bioavailability [6]	Vd [7]	Papp at 3 h [8]	half-life [9]	SMILES
4.9	12.6 µM	19.5 µM	4.5						O=C(O)CC(Nc1cnc(OCCc2ccc3c(n2)NCCC3)cn1)c1ccc(Cl)cc1 (racemic)
5.3	5.01 µM	12.6 µM	4.9						O=C(O)CC(Nc1cnc(OCCc2ccc3c(n2)NCCC3)cn1)c1cccc(Cl)c1 (racemic)
7.8	0.0126 µM	0.398 µM	6						O=C(O)CC(Nc1ccc(OCCc2ccc3c(n2)NCCC3)nc1)c1cccc(Cl)c1 (racemic)
8.1	0.00794 µM	0.0794 µM	6.7						O=C(O)CC(Nc1ccc(OCCc2ccc3c(n2)NCCC3)cn1)c1ccc(C(F)(F)F)cc1 (racemic)
8.2	0.00631 µM	0.0501 µM	7.1						O=C(O)CC(Nc1ccc(OCCc2ccc3c(n2)NCCC3)cn1)c1cccc(Cl)c1 (racemic)
8.4	0.00398 µM	0.0158 µM	7.4	8 mL/min/kg	98%	0.5 L/kg	8 ×10⁻⁶ cm/s	1.8 h	O=C(O)CC(Nc1ccc(OCCc2ccc3c(n2)NCCC3)cn1)c1cccc(C2CC2)c1 (racemic)
8.2	0.00316 µM	0.0316 µM	6.9						O=C(O)CC(Nc1ccc(OCCc2ccc3c(n2)NCCC3)cn1)c1ccc(CN2CCOCC2)cc1 (racemic)
8.4	0.00316 µM	0.0398 µM	6.9						O=C(O)CC(Nc1ccc(OCCc2ccc3c(n2)NCCC3)cn1)c1ccc(Cl)cc1 (racemic)
8.4	0.00251 µM	0.0794 µM	6.8						O=C(O)CC(Nc1ccc(OCCc2ccc3c(n2)NCCC3)cn1)c1cccc(F)c1 (racemic)
8.5	0.002 µM	0.0126 µM	7.1						O=C(O)CC(Nc1ccc(OCCc2ccc3c(n2)NCCC3)cn1)c1ccc(Oc2ccccc2)cc1 (racemic)
8.8	0.002 µM	0.1 µM	6.4						O=C(O)CC(Nc1ccc(OCCc2ccc3c(n2)NCCC3)cc1)c1cccc(F)c1 (racemic)
9	0.00126 µM	0.126 µM	7.2						O=C(O)CC(Nc1ncc(OCCc2ccc3c(n2)NCCC3)cn1)c1ccc(Cl)cc1 (racemic)
8.9	0.000794 µM	0.00631 µM	8.1						O=C(O)C[C@H](Nc1ccc(OCCc2ccc3c(n2)NCCC3)nn1)c1cccc(Cl)c1
